STAT1 inh: inhibitors of IFN-gamma induced STAT1 signaling | NIH 3T3 STAT1-luciferase reporter, luminescence | inhibition, % at 5.5 µM | 200,000 tested, 0.35% active | AID 920;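 active = inhibition above a set limit, the mean inhibition across all tested compounds plus 3 SD, cut at about 34% in these data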;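 also: 0% = IFN-gamma with DMSO and 100% = IFN-gamma with 300 µM nifuroxazide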
PERK inh: blocks human PERK kinase | CHO PERK-DD fusion, SEAP luminescence translation reporter | inhibition, % at 5.6 µM | 220,000 tested, 0.17% active | Q9NZJ5;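 active = inhibition above the mean inhibition of all tested compounds plus 3 SD, set separately per screening campaign, cut at about 2.9% in these data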;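 also: PERK kinase domain activated by AP20187 dimerizer at 100 nM; 0% = DMSO with dimerizer and 100% = rapamycin at 8.4 µM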
Target sequence (Q9NZJ5 whole entry, looked up, the tested form may be a part): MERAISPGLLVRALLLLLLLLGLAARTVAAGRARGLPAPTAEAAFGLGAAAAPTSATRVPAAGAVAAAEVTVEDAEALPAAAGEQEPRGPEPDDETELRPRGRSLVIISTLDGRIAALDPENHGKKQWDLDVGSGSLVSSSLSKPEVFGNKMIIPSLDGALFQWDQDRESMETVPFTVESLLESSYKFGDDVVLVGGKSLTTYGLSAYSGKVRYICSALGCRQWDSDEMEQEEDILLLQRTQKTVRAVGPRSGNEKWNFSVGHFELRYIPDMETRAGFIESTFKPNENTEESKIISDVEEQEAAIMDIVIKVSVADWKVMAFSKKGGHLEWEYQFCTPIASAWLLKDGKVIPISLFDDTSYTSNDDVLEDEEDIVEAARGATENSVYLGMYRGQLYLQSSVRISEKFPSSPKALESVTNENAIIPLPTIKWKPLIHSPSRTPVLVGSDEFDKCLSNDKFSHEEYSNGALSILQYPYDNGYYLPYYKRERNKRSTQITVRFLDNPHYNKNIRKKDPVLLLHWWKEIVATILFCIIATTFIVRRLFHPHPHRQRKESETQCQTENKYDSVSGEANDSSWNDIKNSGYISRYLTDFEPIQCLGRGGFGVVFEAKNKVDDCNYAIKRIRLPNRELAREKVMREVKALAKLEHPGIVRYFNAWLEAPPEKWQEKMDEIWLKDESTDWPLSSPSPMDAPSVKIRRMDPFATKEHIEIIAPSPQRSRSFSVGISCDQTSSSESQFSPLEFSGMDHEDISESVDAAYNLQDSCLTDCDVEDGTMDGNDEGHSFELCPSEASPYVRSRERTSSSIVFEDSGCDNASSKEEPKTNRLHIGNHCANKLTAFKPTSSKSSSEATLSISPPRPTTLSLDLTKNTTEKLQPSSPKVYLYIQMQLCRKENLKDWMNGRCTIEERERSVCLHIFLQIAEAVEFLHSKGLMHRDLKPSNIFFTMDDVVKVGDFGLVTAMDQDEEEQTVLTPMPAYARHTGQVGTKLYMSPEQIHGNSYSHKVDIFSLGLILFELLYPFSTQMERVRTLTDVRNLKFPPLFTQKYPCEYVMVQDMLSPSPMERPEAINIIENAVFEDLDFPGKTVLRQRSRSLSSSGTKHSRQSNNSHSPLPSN
STAT3 inh-1: reduces IL-6 driven STAT3 reporter signal | 190,000 tested, 0.89% active | U3A cells, IL-6 STAT3-luciferase reporter, luminescence; host cell line lacks STAT1 | inhibition, % at 5.5 µM;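 active = inhibition above the mean inhibition across all screened compounds plus 3 SD, cut at about 44% in these data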;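 also: 0% = DMSO only wells and 100% = 100 µM nifuroxazide control wells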
STAT3 activator: activators of IL-6 induced STAT3 signaling. U3A cells, IL-6 STAT3-luciferase reporter, luminescence; 100% = signal with IL-6 EC80 alone. activation (% of control), % at 5.6 µM. 190,000 tested, 0.91% active. AID 871;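 active = activation above the screen-wide mean of compound activation plus 3 SD, cut at about 130% in these data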;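 also: 0% = background luminescence of wells with medium and substrate only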
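Assay system – human STAT1-deficient U3A cells with stable STAT3-luciferase reporter · Also added – IL-6 (33 ng/mL) · Schedule – compound 1 h, then IL-6 6 h at 37 °C · Technique – reporter luminescence signal · Evaluation – % activation versus median of IL-6-stimulated wells · Benchmarks – IL-6-only wells as 100% reference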
STAT3 inh-2: STAT3 inhibition, confirmation assay; AID 1265; 1,200 tested, 45% active; U3A cells, IL-6 STAT3 luciferase reporter, luminescence; cell line lacks STAT1; inhibition, % at 5.7 µM; shares compounds with STAT3 inh-1;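 active = inhibition above the hit cutoff computed for the primary STAT3 screen, cut at about 44% in these data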;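 also: 0% = IL-6 plus DMSO and 100% = IL-6 plus nifuroxazide control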
NFkB inh STAT3ct: counter-screen for STAT3 inhibitors: NF-kappaB inhibition. shares compounds with STAT3 inh-1. HEK293T NF-kB luciferase reporter, TNF-alpha induced. inhibition, % at 5.7 µM. 1,200 tested, 36% active. AID 1308;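 active = inhibition above the mean of solvent-only control wells plus 3 SD, cutoff set per campaign, cut at about 13% in these data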;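 also: 0% = TNF-alpha with DMSO and 100% = TNF-alpha with MG high control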
STAT1 inh STAT3c: STAT1 inhibition in STAT3 inhibitor counter-screen; shares compounds with STAT3 inh-1; NIH 3T3 STAT1-luciferase reporter, IFN-gamma induced, luminescence; inhibition, % at 5.7 µM; 1,200 tested, 27% active; AID 1317;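 active = inhibition above the mean plus 3 SD of solvent-only control wells, limit set per screening run, cut at about 16% in these data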;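 also: 0% = DMSO with IFN-gamma and 100% = nifuroxazide control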
Starred values were filed as active, the others as inactive; . = not tested or not shown. Compounds with a hit are over-represented: about 1.8% of the library has one in this group of screens.

SMILES | STAT1 inh | PERK inh | STAT3 inh-1 | STAT3 activator | STAT3 inh-2 | NFkB inh STAT3ct | STAT1 inh STAT3c
Cc1cccc2cc(CN(Cc3ccccc3)C(=O)N3CCOCC3)c3nnnn3c12 | -1 | 0 | 3 | 99 | . | . | .
NC(=O)c1ccc(NC(=O)c2ccc(CN3CCOCC3)cc2)cc1 | -3 | 1 | -4 | 103 | . | . | .
COc1ccccc1NC(=O)COc1ccc(/C=N/NC(=O)CSCc2cc(C)cc(C)c2)cc1 | 11 | 1 | 26 | 81 | . | . | .
CCOC(=O)Cn1nc(C)n(-c2ccc(C(C)(C)C)cc2)c1=O | 5 | 1 | 13 | 98 | . | . | .
Cc1cc(C)n(-c2ccc(C(=O)Nc3cccc(S(=O)(=O)N4CCCC4)c3)cc2)n1 | 23 | 0 | 44* | 66 | 39 | 4 | 9
Cc1nc(-c2ccc(C(=O)Nc3cccc(Br)c3)cc2)cs1 | -27 | 0 | 88* | 26 | 81* | 8 | -144
Oc1ccc(-c2nnc(-c3ccc(O)cc3)nn2)cc1 | 5 | 0 | 51* | 60 | 62* | 11 | 5
Cc1ccc(S(=O)(=O)CC2CSc3nc(N)cc(=O)n32)cc1 (stereo not given) | 3 | 0 | 3 | 102 | . | . | .
Nc1ccc2c(c1)N=[N+]([O-])c1cc(N)ccc1C2 | . | 0 | . | . | . | . | .
Cc1cccc(NC(=O)c2onc3c2CCCC3)c1C | -45 | 0 | -10 | 112 | . | . | .
COc1ccc(Cc2noc(CN3CCC(c4ccncc4)CC3)n2)cc1OC | 21 | 2 | 60* | 53 | 30 | 14* | 5
COc1c(C)cc(NC(=O)c2ccc3c(c2)NC(=O)CO3)cc1C | 5 | 0 | 45* | 64 | 30 | -2 | 0
CSc1nnc(-c2ccc(C(F)(F)F)nc2C)o1 | . | 1 | . | . | . | . | .
Cc1nn(-c2ccccc2)c(C)c1C(=O)OCC(=O)c1c(N)n(CC(C)C)c(=O)n(C)c1=O | 11 | -1 | 44* | 67 | 66* | 14* | 14
c1csc(-c2nnc(-c3ccc(N4CCOCC4)cc3)o2)c1 | -16 | 0 | 59* | 56 | 17 | -26 | -109
O=C(Nc1cccc(Br)c1)c1ccc(Cl)c(S(=O)(=O)N2CCOCC2)c1 | 12 | 1 | 73* | 40 | 66* | 15* | 13
CCOC(=O)c1c(NC(=O)CSc2nc3cccnc3n2C)sc(C(C)=O)c1C | 5 | 0 | 2 | 103 | . | . | .
Cc1cc(C)n(-c2nc3ccccc3c(=O)n2OCC(=O)OCc2ccccc2)n1 | -5 | -1 | 10 | 99 | . | . | .
CCOC(=O)c1ccc(N=c2sc(C(=O)OC)cc(=O)n2Cc2ccc3c(c2)OCO3)cc1 | 5 | 1 | 9 | 100 | . | . | .
Cc1cc(CSc2ccccc2)ccc1NC(=O)c1ccc(CN2CCOCC2)cc1 | 9 | 0 | 73* | 40 | 79* | 30* | 17*
O=C(C1CC1)N1CCC(c2nc(-c3ccc(S(=O)(=O)NCC4CCCO4)cc3)no2)CC1 (stereo not given) | 23 | -1 | 51* | 58 | 56* | 15* | 15
COc1ccc(-c2cn[nH]c2-c2ccc(OCc3ccc([N+](=O)[O-])cc3)cc2O)cc1 | 2 | -1 | 3 | 94 | . | . | .
O=C(COc1ccc(C(=O)c2ccccc2)cc1)NCC(=O)Nc1ccccc1Br | 5 | 0 | -6 | 102 | . | . | .
COc1ccc(C(=O)/C=C/Nc2cccc(O)c2)cc1 | 4 | -1 | 93* | 22 | 80* | 16* | 14
COc1ccc(Cn2c(=O)[nH]c3cc(C(=O)N4CCN(Cc5ccccc5)CC4)ccc3c2=O)cc1 | 2 | -1 | 64* | 50 | 56* | 16* | -7
SMILES | STAT1 inh | PERK inh | STAT3 inh-1 | STAT3 activator | STAT3 inh-2 | NFkB inh STAT3ct | STAT1 inh STAT3c
Cc1ccc(O)c(N=Cc2sc3ccccc3c2Cl)c1 | 3 | 1 | -6 | 104 | . | . | .
C=CCN=C1NN=C(c2cc(C)n(CCOC)c2C)CS1 | 25 | 1 | 78* | 35 | 36 | -2 | -4
Cc1ccc(-c2nnc(SCC(=O)Nc3ccccc3F)o2)cc1 | -22 | 0 | 56* | 59 | 34 | -32 | -81
Cc1cccc(NC(=O)CN(C)S(=O)(=O)c2ccc(Br)cc2)n1 | -1 | 0 | 5 | 102 | . | . | .
C/C(=N\Nc1nc(-c2cc(C)ccc2C)cs1)c1cc2ccccc2oc1=O | 9 | 0 | -1 | 99 | . | . | .
COc1ccc(C2SCC(=O)N2CCc2ccc(OC)c(OC)c2)cc1 (stereo not given) | 28 | -1 | 45* | 64 | 43* | 15* | 16*
CC(=O)c1c(C)[nH]c(C(=O)OCC(=O)Nc2ccc(Cl)cc2[N+](=O)[O-])c1C | 27 | 0 | 57* | 50 | 73* | 28* | 28*
O=C(c1cc(COc2ccc3ncccc3c2)on1)N1CCCCCC1 | 14 | 0 | 53* | 58 | 59* | 13* | 14
Cc1cccc(NC(=O)c2onc3c2CCCC3)n1 | -22 | 0 | 71* | 42 | 55* | 18* | -23
Cc1cc(Cl)ccc1OCC(=O)N/N=C/c1ccc(OC2OC(CO)C(O)C(O)C2O)cc1 (stereo not given) | . | 0 | . | . | . | . | .
O=C(/C=C/c1ccccc1)Nc1ccc(Br)cn1 | -47 | -1 | 17 | 91 | . | . | .
Cc1cccc(-n2ncc3c(N4CCOCC4)ncnc32)c1 | 10 | 0 | 78* | 33 | 62* | 28* | -20
CCOc1ccc(-c2nnc(SCC(=O)Nc3cc(C)on3)o2)cc1 | -3 | 1 | 49* | 62 | 42 | 16* | 14
COC(=O)c1ccccc1NC(=O)CSc1nnc(-c2ccc(C)cc2)o1 | -25 | 1 | -7 | 109 | . | . | .
CC1CCC2C(=O)N(c3ccccc3OC(=O)c3ccccc3)C(=O)C2C1 (stereo not given) | 5 | 2 | 44* | 65 | 45* | 2 | 3
COC(=O)c1ccc(NCCc2csc(-c3ccc(C)cc3)n2)c([N+](=O)[O-])c1 | 1 | 1 | 18 | 93 | . | . | .
O=C(Nc1ccc(Cl)c(S(=O)(=O)N2CCOCC2)c1)c1ccc(OCC2CCCO2)cc1 (stereo not given) | 26 | -1 | 54* | 58 | 61* | 22* | 9
COc1ccc(NC(=O)CSc2ncccc2C(=O)OC(C)C)cc1OC | 17 | -2 | 51* | 61 | 37 | 8 | 17*
CCNC(=S)Nc1nc2c(cc1C(=O)OCC)CCCC2 | -6 | 1 | 7 | 96 | . | . | .
S=C(NC1CCCCC1)N1CCN(C2CCCCC2)CC1 | -5 | 1 | 12 | 95 | . | . | .
CCOc1ccc(NC(=O)C(CC(=O)O)Cc2ccccc2)cc1 (stereo not given) | -1 | 1 | 3 | 97 | . | . | .
CC(C)c1cc(NC(=O)CCl)on1 | -4 | 0 | 53* | 57 | 21 | 1 | 10
CC1CCN(S(=O)(=O)N2CCC(C(=O)NCc3cccnc3)CC2)CC1 | . | 1 | . | . | . | . | .
CC(=O)c1ccc(N=Nc2ccc(N(C)C)cc2)cc1 | -19 | 0 | 52* | 56 | 47* | 22* | -69
COCCCn1c(=O)/c(=C\c2ccccc2OC(C)C)s/c1=C(/C#N)C(=O)Nc1ccc(C(=O)O)cc1 | . | 0 | . | . | . | . | .
